15 compounds from PubChem BioAssay can be followed below.

Activity calls are given as the source filed them.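 How the source made its calls, unless noted: active means viability loss from added drug above about 55%, and viability with drug at most 40%, in both replicates (limit read from the data, passing the limit was not always enough); inconclusive means both conditions met in only one replicate; inactive means neither replicate meets both conditions.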

Test [1] has as its target Pantothenate synthetase (Mycobacterium tuberculosis (strain ATCC 25618 / H37Rv)) (UniProt P9WIL5). As to the kind of experiment: Coupled enzyme confirmation of inhibitors against recombinant Mtb PanC (AID 375; call rule not given here;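 further: 0% = full reaction with vehicle and 100% = no enzyme background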). The conditions noted are these: coupled enzyme assay; at 10 µM, stronger effect = higher value.
The nature of test [2]: Her2 expression decrease, cell viability multiplex – SKBR3 breast tumor cells, AlphaScreen, ATP viability, primary screen (AID 461;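 active means Her2 level under about 52% in both replicate screens, with viability over 70% of control, limit read from the data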;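 on Her2 level: lower value means less Her2 protein in the cells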;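 on viability: percent of carrier control wells set as 100% viability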). The conditions noted are these: SKBR3 Her2 protein level, 18-24 h, measured here: SKBR3 viability, ATP luminescence, at 10 µM.
Test [3] has as its target Receptor tyrosine-protein kinase erbB-2 (Homo sapiens) (UniProt P04626). The test is described as above. As to conditions: 18-24 h, at 10 µM, stronger effect = lower value.
Test [4] in a line: reduced viability of SK-BR-3 breast cancer cells – cell-based, 24 h, human, pilot screen (AID 572;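 active means viability at or below 10% of carrier control in both of two separate runs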;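 further: compound exposure lasted between 18 and 24 h rather than exactly 24 h; 100% = carrier-treated control wells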). As to conditions: SK-BR-3 viability, CellTiter-Glo luminescence, at 10 µM, stronger effect = lower value.
Test [5] is described as follows: HUVEC growth inhibition – cell-based, human, primary screen (AID 575;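 active means viability at or below 30% in both replicate assays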;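 further: 100% = median of untreated cell wells with 0.1% DMSO on each plate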). As to conditions: HUVEC proliferation, CellTiter-Glo luminescence, 72 h; at 10 µM; stronger effect = lower value. In outline: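 Assay system: primary human umbilical vein endothelial cells / Buffer or medium: endothelial basal medium with 2% FBS plus growth supplements / Compound dosing: one dose, 10 µM final, 0.1% DMSO / Timing: 72 h treatment at 37 °C / Signal: CTG luminescence / Benchmarks: 32 DMSO-only cell-control wells (high), 32 MePR drug-control wells (low) per plate / Plate: collagen-coated 384-well format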

Test [6] in a line: H69AR cell proliferation blockers – human, duplicate replicates, primary screen (AID 580;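 active means viability at or under a set limit in both replicates, limit being median viability minus 3 SD, cut at about 48% in these data, passing the limit was not always enough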;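 further: 100% = mean luminescence of untreated wells and 0% = no signal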). As to conditions: H69AR lung tumor cells viability, ATP luminescence, 72 h; at 10 µM; stronger effect = lower value.
Test [7] is described as follows: MRP1 drug-resistance reversers in H69AR cells – cell-based, doxorubicin co-treatment, pilot screen (AID 601). The conditions noted are these: CellTiter-Glo, 72 h, at 10 µM; for differential viability (reversal): stronger effect = higher value.
Test [8] can be described thus: yeast transport mutant growth inhibition pilot in 384-well plates, post-Golgi transport modulator project (AID 636; in the data active means inhibition above about 31%). As to conditions: absorbance 615 nm, about 18 h, stronger effect = higher value.
Test [9] in a line: growth suppression of yeast trafficking mutant, preliminary HTS, modulators of trafficking downstream of Golgi apparatus project, 1536-format plate, OD 615 nm (AID 637; in the data active means inhibition above about 30%). The conditions noted are these: yeast transport mutant growth, absorbance 615 nm, 18 h; stronger effect = higher value.
The mark [10] stands for this setting: H69AR cells + 2 uM doxorubicin, measured here: viability with 2 uM doxorubicin, stronger effect = lower value.
Setting [11] is: H69AR cells, compound alone cytotoxicity.

Chain of Receptor tyrosine-protein kinase erbB-2 (Homo sapiens) (P04626 whole entry, looked up): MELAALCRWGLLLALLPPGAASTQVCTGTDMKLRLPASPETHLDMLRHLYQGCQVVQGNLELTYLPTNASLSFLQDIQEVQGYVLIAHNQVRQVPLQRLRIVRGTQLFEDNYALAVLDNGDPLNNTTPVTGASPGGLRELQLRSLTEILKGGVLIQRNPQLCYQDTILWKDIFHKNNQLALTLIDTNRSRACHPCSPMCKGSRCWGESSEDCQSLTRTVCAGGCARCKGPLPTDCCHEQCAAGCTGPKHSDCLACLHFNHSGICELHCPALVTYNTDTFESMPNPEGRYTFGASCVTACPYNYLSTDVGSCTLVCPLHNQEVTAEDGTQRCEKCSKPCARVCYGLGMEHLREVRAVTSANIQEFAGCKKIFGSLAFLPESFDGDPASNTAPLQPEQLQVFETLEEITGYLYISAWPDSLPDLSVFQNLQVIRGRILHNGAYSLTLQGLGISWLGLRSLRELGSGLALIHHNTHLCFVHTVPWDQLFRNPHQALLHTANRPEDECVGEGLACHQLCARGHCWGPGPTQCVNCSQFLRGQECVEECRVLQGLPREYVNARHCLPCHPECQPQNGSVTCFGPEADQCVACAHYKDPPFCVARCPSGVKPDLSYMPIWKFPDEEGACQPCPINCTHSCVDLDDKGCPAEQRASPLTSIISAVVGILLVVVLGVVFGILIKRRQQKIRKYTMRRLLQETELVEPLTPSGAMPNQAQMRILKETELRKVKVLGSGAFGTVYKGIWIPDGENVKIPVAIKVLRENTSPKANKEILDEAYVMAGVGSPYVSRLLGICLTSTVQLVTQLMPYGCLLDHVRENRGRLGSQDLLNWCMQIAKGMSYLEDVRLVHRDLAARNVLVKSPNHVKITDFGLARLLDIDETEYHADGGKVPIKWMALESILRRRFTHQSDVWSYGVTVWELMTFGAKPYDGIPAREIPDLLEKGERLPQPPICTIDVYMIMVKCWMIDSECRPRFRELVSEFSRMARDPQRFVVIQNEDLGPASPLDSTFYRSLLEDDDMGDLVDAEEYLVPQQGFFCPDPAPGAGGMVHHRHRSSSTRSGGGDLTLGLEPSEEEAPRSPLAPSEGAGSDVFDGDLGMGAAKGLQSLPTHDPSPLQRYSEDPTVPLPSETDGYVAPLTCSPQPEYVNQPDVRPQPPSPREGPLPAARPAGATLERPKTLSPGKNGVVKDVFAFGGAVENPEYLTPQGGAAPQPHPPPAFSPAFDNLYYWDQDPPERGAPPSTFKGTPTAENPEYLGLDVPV
Chain of Pantothenate synthetase (Mycobacterium tuberculosis (strain ATCC 25618 / H37Rv)) (P9WIL5 whole entry, looked up): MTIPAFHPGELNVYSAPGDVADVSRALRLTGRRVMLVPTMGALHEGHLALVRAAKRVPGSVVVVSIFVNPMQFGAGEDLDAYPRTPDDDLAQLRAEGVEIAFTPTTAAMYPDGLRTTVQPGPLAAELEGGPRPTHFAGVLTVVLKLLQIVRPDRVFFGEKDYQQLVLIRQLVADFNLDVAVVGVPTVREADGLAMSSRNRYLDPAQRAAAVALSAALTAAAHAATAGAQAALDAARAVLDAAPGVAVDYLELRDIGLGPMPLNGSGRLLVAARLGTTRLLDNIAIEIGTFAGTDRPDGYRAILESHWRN

As to `CCOC(=O)C1CCCCC12C(C#N)=C(N)Oc1n[nH]c(C)c12` (centres undefined), the figures for the inhibition in [1], in test [8] and in test [9] were 0% (inactive), 0.66% (inactive) and 25.1% (inactive), respectively. In addition, the viability was 91.5% in test [2]; 91.5% (inactive) in test [4]; 96% (inactive) in [5]; 93.3% (inactive) in [6]; 99.6% in test [7] (setting [10]); 93.3% in test [7] (setting [11]). Besides, the Her2 level in test [3] is 94.5% (inactive). The differential viability (reversal) in test [7] (H69AR cells + 2 uM doxorubicin) is -6.3% (inactive).

In the case of `O=C(COc1ccc2ccccc2c1)N1CCN(C2CCN(Cc3ccccc3)CC2)CC1`, the results for the inhibition in test [1], in test [8] and in test [9] were 0% (inactive), -0.13% (inactive) and 1.8% (inactive), respectively. In addition, the viability in [2] was 93%; in [4] it was 93% (inactive); in test [5], 62.5% (inactive); in test [6], 99.8% (inactive); in [7] (setting [10]) it was 96%; in test [7] (setting [11]) it was 99.8%. Besides, in test [3], the Her2 level was 92% (inactive). Also, in test [7] (H69AR cells + 2 uM doxorubicin), the differential viability (reversal) is 3.83% (inactive).

For the compound `CCn1nc(-c2ccccc2)nc2c(=O)n(C)c(=O)nc1-2`, the inhibition in test [1] was 0% (inactive); in test [8], 98.4% (active); in test [9], 100% (active). In addition, the viability in [2] is 106%; in test [4] it was 106% (inactive); in test [5] it was 2.75% (active); in [6] it was 1.38% (active); in [7] (setting [10]) it was 0.875%; in [7] (setting [11]), 1.38%. Further, in test [3], the Her2 level was 93% (inactive). Further, the differential viability (reversal) in [7] (H69AR cells + 2 uM doxorubicin) was 0.5% (inactive).

Turning to `O=c1[nH]c(=O)n(-c2ccc(F)cc2)c(O)c1C=Nc1ccccc1N1CCCC1`, the figures for the inhibition in [1], in test [8] and in test [9] were 8% (inactive), -3.55% (inactive) and 3% (inactive), respectively. Besides, the viability in test [2] is 97.5%; in test [4], 97.5% (inactive); in test [5], 73.9% (inactive); in test [6] it was 61.3% (inactive); in test [7] (setting [10]), 68.2%; in [7] (setting [11]) it was 61.3%. Also, the Her2 level in [3] was 105% (inactive). Besides, the differential viability (reversal) in test [7] (H69AR cells + 2 uM doxorubicin) was -6.94% (inactive).

As to `Cc1ccccc1NC1=NCCCS1`, the inhibition was 3% (inactive) in [1], -4.61% (inactive) in test [8] and -0.67% (inactive) in [9]. Moreover, the viability was 106% in test [2]; 106% (inactive) in [4]; 99.3% (inactive) in [5]; 95.1% (inactive) in [6]; 96.1% in [7] (setting [10]); 95.1% in [7] (setting [11]). Moreover, in [3], the Her2 level is 101% (inactive). The differential viability (reversal) in test [7] (H69AR cells + 2 uM doxorubicin) is -1.09% (inactive).

For the compound `CC(C)CC12CN3CCN(CC(C3)/C1=N/O)C2`, the inhibition was 0% (inactive) in [1], -5.54% (inactive) in test [8] and -0.98% (inactive) in test [9]. Moreover, the viability is 107% in test [2]; 107% (inactive) in test [4]; 108% (inactive) in [5]; 96.4% (inactive) in test [6]; 87.8% in test [7] (setting [10]); 96.4% in test [7] (setting [11]). Besides, the Her2 level in [3] is 101% (inactive). The differential viability (reversal) in test [7] (H69AR cells + 2 uM doxorubicin) was 8.57% (inactive).

As to `Cc1[nH]c2c(Cl)cccc2c1CCN`, the inhibition in [1] is 0% (inactive); in test [8], -4.67% (inactive); in test [9] it was 5.9% (inactive). Besides, the viability was 97.5% in test [2]; 97.5% (inactive) in [4]; 84.4% (inactive) in [5]; 13.2% (active) in test [6]; 83.1% in test [7] (setting [10]); 13.2% in [7] (setting [11]). In addition, in test [3], the Her2 level was 85.5% (inactive). For the same compound, in test [7] (H69AR cells + 2 uM doxorubicin), the differential viability (reversal) is -69.9% (inactive).

In the case of `COc1ccc(OC)c(C2=NOC(C(=O)N3CCC4(CC3)OCCO4)C2)c1` (centres undefined), the inhibition in [1] is 7% (inactive); in test [8] it was -6.49% (inactive); in test [9], 0.5% (inactive). Moreover, the viability in [2] is 106%; in test [4], 106% (inactive); in test [5], 103% (inactive); in test [6] it was 99% (inactive); in test [7] (setting [10]), 86%; in test [7] (setting [11]), 99%. In test [3], the Her2 level is 99% (inactive). Moreover, the differential viability (reversal) in test [7] (H69AR cells + 2 uM doxorubicin) is 13% (inactive).

In the case of `CCNc1ccc(P(=S)(N(C)C)N(C)C)cc1`, the figures for the inhibition in test [1], in test [8] and in [9] were 1% (inactive), -7.92% (inactive) and -4.6% (inactive), respectively. For the same compound, the viability in test [2] was 91%; in [4] it was 91% (inactive); in test [5] it was 115% (inactive); in test [6], 88.2% (inactive); in test [7] (setting [10]), 105%; in [7] (setting [11]) it was 88.2%. In [3], the Her2 level was 93% (inactive). Further, the differential viability (reversal) in test [7] (H69AR cells + 2 uM doxorubicin) is -16.7% (inactive).

Turning to `CN(C)[C@@H]1C(=O)C(C(N)=O)=C(O)[C@@]2(O)C(=O)C3=C(O)c4c(O)ccc(Cl)c4[C@@](C)(O)C3C[C@@H]12` (some centres undefined), the inhibition in test [1] is 1% (inactive). Also, the viability was 119% in test [2]; 119% (inactive) in [4]; 104% (inactive) in test [5]; 96.8% (inactive) in test [6]; 94.5% in test [7] (setting [10]); 96.8% in test [7] (setting [11]). For the same compound, the Her2 level in test [3] was 104% (inactive). In [7] (H69AR cells + 2 uM doxorubicin), the differential viability (reversal) was 2.32% (inactive).

With `COc1ccc(CN2CCN(c3ccccc3F)CC2)c(OC)c1`, the figures for the inhibition in [1], in [8] and in test [9] were 1% (inactive), -4.46% (inactive) and -0.98% (inactive), respectively. In addition, the viability is 92% in [2]; 92% (inactive) in test [4]; 91.1% (inactive) in test [5]; 128% (inactive) in test [6]; 85.4% in [7] (setting [10]); 128% in test [7] (setting [11]). The Her2 level in [3] was 88% (inactive). Also, in test [7] (H69AR cells + 2 uM doxorubicin), the differential viability (reversal) is 42.5% (inactive).

For the compound `COc1ccc(C(=O)N2CCCC2=O)cc1`, the inhibition in [1] was 10% (inactive). The viability in test [2] was 110%; in [4], 110% (inactive); in test [5] it was 119% (inactive); in test [6] it was 103% (inactive); in [7] (setting [10]) it was 89.1%; in test [7] (setting [11]), 103%. For the same compound, the Her2 level in test [3] is 94.5% (inactive). The differential viability (reversal) in test [7] (H69AR cells + 2 uM doxorubicin) is 13.5% (inactive).

In the case of `CN1C(=O)N(C)C(=O)C2(Cc3ccccc3N3CCOCC32)C1=O` (centres undefined), the inhibition is 0% (inactive) in test [1], -6.8% (inactive) in test [8] and -2.86% (inactive) in [9]. In addition, the viability in test [2] is 104%; in test [4], 104% (inactive); in test [5], 94.8% (inactive); in [6], 102% (inactive); in [7] (setting [10]), 94%; in test [7] (setting [11]), 102%. For the same compound, the Her2 level in [3] is 88% (inactive). The differential viability (reversal) in test [7] (H69AR cells + 2 uM doxorubicin) was 8.12% (inactive).

Take `c1ccc2c(c1)OCC(C1=NCCN1)O2` (centres undefined): in [1], the inhibition is 0% (inactive). Also, the viability is 104% in test [2]; 104% (inactive) in test [4]; 108% (inactive) in test [5]; 81.4% (inactive) in [6]; 72.2% in test [7] (setting [10]); 81.4% in [7] (setting [11]). In test [3], the Her2 level is 108% (inactive). For the same compound, in test [7] (H69AR cells + 2 uM doxorubicin), the differential viability (reversal) was 9.15% (inactive).

For `O=C1CC(c2ccccc2)CC(O)=C1C=NCCN1CCN(C(=O)Cc2ccccc2)CC1` (centres undefined), the inhibition in test [1] is 0% (inactive); in test [8], -0.26% (inactive); in [9], 11.5% (inactive). Moreover, the viability in [2] was 122%; in test [4], 122% (inactive); in [5], 91.2% (inactive); in test [6], 92.1% (inactive); in test [7] (setting [10]) it was 94.8%; in [7] (setting [11]), 92.1%. Further, the Her2 level in test [3] was 97% (inactive). In addition, in [7] (H69AR cells + 2 uM doxorubicin), the differential viability (reversal) was -2.69% (inactive).
